In general, IC50 refers to the concentration that gives 50% inhibition.

The values that follow come from article PMC12394810 (RSC Advances, 2025).

Entries after “also recorded” stand apart in the source; their conditions may differ.

Data set [1] concerns SKBR-3 (human breast cancer cell line). Briefly: MTT cytotoxicity assay, SKBR-3. Particulars: SK-BR-3, 48 h, read-out: IC50 SKBR-3. In kind it is cell-based. Summed up: (§1)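 ATCC cells grown in DMEM with 10% FBS, 2 mM L-glutamine and 100 μg/mL penicillin–streptomycin at 37 °C, 5% CO2. Medium refreshed, 10 μL of 12 mM MTT stock added, then 4 h in the dark at 37 °C. Formazan dissolved in DMSO and read at 570 nm against media-only blanks. Three independent experiments; IC50 by linear regression.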

In data set [2] the test system is HepG2 (Human hematoma cell line). Briefly: MTT cytotoxicity assay, HEPG2. In kind it is cell-based. Particulars: HepG2, 48 h, read-out: IC50 HEPG2. Summed up: as §1
A general note: Formazan colour is commonly taken as a measure of viable cells.

The test system of data set [3] is DU145 (human prostate cell line). As to the kind of experiment: MTT cytotoxicity assay, DU145. The conditions noted are these: DU-145, 48 h, read-out: IC50 DU145. In kind it is cell-based. Summed up:
as §1

In data set [4] the test system is HEK-293 (human embryonic kidney cell line). As to the kind of experiment: MTT cytotoxicity assay, HEK-293. In kind it is cell-based. The conditions noted are these: HEK293, 48 h, read-out: IC50 HEK-293.
The test system of data set [5] is erythrocytes (heparinized human blood). Briefly: Erythrocyte osmotic fragility. It counts as cell-based. The conditions noted are these: 1 μL of 10 mg mL^−1 stock, 37 °C, 30 min.
The test system of another data set is Swiss albino mice. As to the kind of experiment: In vivo acute oral toxicity of compound 5n. The conditions noted are these: for ALKP / Albumin / Bilirubin / Body weight / Cholesterol / Creatinine / Haemoglobin / RBC / SGOT / SGPT / Serum protein / Triglycerides / WBC: n = 6. Summed up:
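30 Swiss albino mice (15 male, 15 female; 22–25 g), 7-day acclimatization, 22 ± 5 °C, 12 h light/dark, standard feed and water ad libitum. Five groups of 3 male + 3 female. Single oral dose of test compound at 5, 50, 300 or 1000 mg kg−1, suspended in gum acacia and 0.7% CMC; controls received vehicle. Clinical observation, body weight, haematology, serum biochemistry, organ weights; mean ± SE, n = 6, compared with control.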

The mark [6] stands for this setting: single acute oral dose 5, 50, 300, 1000 mg kg^−1.
The mark [7] stands for this setting: single oral dose 5 mg kg^−1, mean ± SE.
[8] abbreviates: single oral dose 50 mg kg^−1, mean ± SE.
Setting [9] is: single oral dose 300 mg kg^−1, mean ± SE.
The mark [10] stands for this setting: single oral dose 1000 mg kg^−1, mean ± SE.

On to `CCCCCOc1ccccc1C(=O)/C=C/C=C/c1ccccc1` [Compound 5m, (2E,4E)-1-(2-(Pentyloxy)phenyl)-5-phenylpenta-2,4-dien-1-one], for which the IC50 was determined as 125 ± 6 µM in data set [1], 33.2 ± 0.7 µM in data set [2], 126.8 ± 0.2 µM in data set [3] and 104 ± 7.3 µM in data set [4].
Consider `O=c1c(O)c(-c2ccc(O)c(O)c2)oc2cc(O)cc(O)c12` [Quercetin, reference compound], for which the “MEF50 (Mean Erythrocyte Fragility; concentration of PBS at which 50% of erythrocytes undergo hemolysis)” value in data set [5] came to 0.431.
Consider `N#Cc1ccccc1COc1ccccc1C(=O)/C=C/C=C/c1ccccc1` [Compound 5i, 2-((2-((2E,4E)-5-Phenylpenta-2,4-dienoyl)phenoxy)methyl) benzonitrile], for which the IC50 was found to be 75.3 ± 2.1 µM in data set [1], 42 ± 2.1 µM in data set [2], 68.4 ± 2.8 µM in data set [3] and 48.2 ± 5 µM in data set [4].
With `O=C(/C=C/C=C/c1ccccc1)c1ccccc1OCc1ccc(Cl)c(Cl)c1` [Compound 5b, (2E,4E)-1-(2-((3,4-dichlorobenzyl)oxy)phenyl)-5-phenylpenta-2,4-dien-1-one], in data set [5], the “MEF50 (Mean Erythrocyte Fragility; concentration of PBS at which 50% of erythrocytes undergo hemolysis)” value worked out at 0.538. Further, the IC50 in data set [1] was 22.4 ± 2.4 µM; in data set [2] it was 9.19 ± 0.6 µM; in data set [3], 17.9 ± 3.4 µM; in data set [4] it was 20.4 ± 1.6 µM.
For `O=C(/C=C/C=C/c1ccccc1)c1ccccc1OCc1ccccc1Br` [Compound 5h, (2E,4E)-1-(2-((2-Bromobenzyl)oxy)phenyl)-5-phenylpenta-2,4-dien-1-one], the IC50 in data set [1] came to 244 ± 4.7 µM; in data set [2], 45 ± 3.3 µM; in data set [3], 28.6 ± 2.2 µM; in data set [4], 23.4 ± 4.7 µM.
In the case of `O=C(/C=C/C=C/c1ccccc1)c1ccccc1OCc1ccc(F)cc1` [Compound 5e, (2E,4E)-1-(2-((4-Fluorobenzyl)oxy)phenyl)-5-phenylpenta-2,4-dien-1-one], the IC50 came out at 56.1 ± 1.8 µM in data set [1], 282 ± 5.7 µM in data set [2], 278.6 ± 1.7 µM in data set [3] and 49.8 ± 2.8 µM in data set [4].
Turning to `COc1cccc2c1C(=O)c1c(O)c3c(c(O)c1C2=O)C[C@@](O)(C(=O)CO)C[C@@H]3O[C@H]1C[C@H](N)[C@H](O)[C@H](C)O1` [Doxorubicin, reference compound], the values for the IC50 in data set [1], in data set [2] and in data set [3] were 0.7 ± 0.56 µM, 2.5 ± 1.42 µM and 0.45 ± 0.52 µM, respectively.
On to `O=C(/C=C/C=C/c1ccccc1)c1ccccc1OCc1ccc(Br)cc1` [Compound 5g, (2E,4E)-1-(2-((4-Bromobenzyl)oxy)phenyl)-5-phenylpenta-2,4-dien-1-one], for which the IC50 in data set [1] was 15.7 ± 2.8 µM; in data set [2], 25.8 ± 1.6 µM; in data set [3], 16.9 ± 2.3 µM; in data set [4], 27.6 ± 4.2 µM.
For `Cc1ccc(COc2ccccc2C(=O)/C=C/C=C/c2ccccc2)cc1` [Compound 5j, (2E,4E)-1-(2-((4-Methylbenzyl)oxy)phenyl)-5-phenylpenta-2,4-dien-1-one], the IC50 in data set [1] was 7.87 ± 2.1 µM; in data set [2], 25.7 ± 1.5 µM; in data set [3] it was 21.3 ± 5.6 µM; in data set [4], 23.6 ± 1.4 µM.
Regarding `O=C(/C=C/C=C/c1ccccc1)c1ccccc1OCCBr` [Compound 5n, (2E,4E)-1-(2-(2-Bromoethoxy)phenyl)-5-phenylpenta-2,4-dien-1-one], the “MEF50 (Mean Erythrocyte Fragility; concentration of PBS at which 50% of erythrocytes undergo hemolysis)” value in data set [5] is listed as 0.457. Besides, the “Dose well tolerated / safe as a single acute oral dose” value in the data set with Swiss albino mice (oral) was “up to 1000 mg kg^−1”. Further, in the data set with Swiss albino mice (setting [6]), the “Gross pathology, absolute and relative organ weights” value is “no significant abnormalities in absolute or relative organ weights”; the “Morbidity, mortality, abnormal clinical signs” value is recorded as “no morbidity, mortality, or abnormal clinical signs; also recorded: no morbidity, mortality”. In the data set with Swiss albino mice (setting [7]), this molecule registered an ALKP of 170.67 ± 13.43 U L^−1, an Albumin of 2.55 ± 0.19 g/dL, a Bilirubin of 0.50 ± 0.00 mg/dL and a Body weight of 31.33 ± 1.54 g. In the data set on Swiss albino mice (setting [7]), this molecule came in with a Cholesterol of 113.94 ± 4.49 mg/dL, a Creatinine of 0.92 ± 0.08 mg/dL, a Haemoglobin of 12.74 ± 0.51 g/dL and an RBC of 8.20 ± 0.60 million per mm^3. In the data set with Swiss albino mice (setting [7]), this molecule returned an SGOT of 20.84 ± 0.88 U L^−1, an SGPT of 16.76 ± 0.67 U L^−1, a Serum protein of 5.85 ± 0.13 mg/mL and a Triglycerides of 111.43 ± 4.39 mg/dL. Besides, the WBC with Swiss albino mice (setting [7]) is reported as 9.48 ± 0.68 1000*/mm^3. In the data set on Swiss albino mice (setting [8]), this molecule had an ALKP of 164.25 ± 13.54 U L^−1, an Albumin of 2.58 ± 0.07 g/dL, a Bilirubin of 0.51 ± 0.00 mg/dL and a Body weight of 28.33 ± 0.72 g. In the data set with Swiss albino mice (setting [8]), this molecule came in with a Cholesterol of 110.16 ± 3.57 mg/dL, a Creatinine of 0.86 ± 0.06 mg/dL, a Haemoglobin of 12.68 ± 0.67 g/dL and an RBC of 7.77 ± 0.66 million per mm^3. In the data set on Swiss albino mice (setting [8]), the SGOT worked out at 20.60 ± 1.71 U L^−1, the SGPT was determined as 18.63 ± 0.59 U L^−1, the Serum protein came to 5.76 ± 0.16 mg/mL and the Triglycerides was determined as 111.02 ± 5.61 mg/dL. In addition, the WBC in the data set on Swiss albino mice (setting [8]) is recorded as 9.54 ± 0.79 1000*/mm^3. In the data set with Swiss albino mice (setting [9]), the ALKP is 173.23 ± 14.47 U L^−1, the Albumin turned out to be 2.55 ± 0.19 g/dL, the Bilirubin came to 0.49 ± 0.02 mg/dL and the Body weight came to 31.82 ± 0.96 g. Moreover, in the data set on Swiss albino mice (setting [9]), the Cholesterol amounted to 111.51 ± 3.48 mg/dL, the Creatinine is 0.90 ± 0.13 mg/dL, the Haemoglobin stood at 12.68 ± 0.71 g/dL and the RBC turned out to be 7.34 ± 0.38 million per mm^3. Moreover, in the data set with Swiss albino mice (setting [9]), the SGOT came out at 19.39 ± 1.51 U L^−1, the SGPT is 18.03 ± 0.64 U L^−1, the Serum protein amounted to 5.86 ± 0.18 mg/mL and the Triglycerides came out at 110.41 ± 3.90 mg/dL. In addition, in the data set on Swiss albino mice (setting [9]), the WBC is on record as 10.13 ± 0.50 1000*/mm^3. In addition, in the data set on Swiss albino mice (setting [10]), the ALKP was found to be 170.75 ± 6.26 U L^−1, the Albumin was 2.70 ± 0.09 g/dL, the Bilirubin was 0.47 ± 0.04 mg/dL and the Body weight came to 27.92 ± 1.30 g. In the data set on Swiss albino mice (setting [10]), this molecule came in with a Cholesterol of 107.82 ± 3.48 mg/dL, a Creatinine of 0.97 ± 0.09 mg/dL, a Haemoglobin of 12.42 ± 0.55 g/dL and an RBC of 7.54 ± 0.62 million per mm^3. In the data set with Swiss albino mice (setting [10]), the SGOT worked out at 19.73 ± 1.43 U L^−1, the SGPT was 17.55 ± 1.23 U L^−1, the Serum protein stood at 5.93 ± 0.13 mg/mL and the Triglycerides worked out at 108.74 ± 2.77 mg/dL. In data set [1], the IC50 is 7.69 ± 2.8 µM. Besides, the IC50 in data set [2] was determined as 9.38 ± 1.6 µM. In data set [3], the IC50 was determined as 8.72 ± 1.8 µM. Moreover, the IC50 in data set [4] is 18.5 ± 1.1 µM.
As to `O=C(/C=C/C=C/c1ccccc1)c1ccccc1OCc1ccccc1` [Compound 5k, (2E,4E)-1-(2-(Benzyloxy)phenyl)-5-phenylpenta-2,4-dien-1-one], the IC50 in data set [1] was 80.3 ± 8.7 µM; in data set [2], 46.6 ± 1.4 µM; in data set [3] it was 55.6 ± 3.7 µM; in data set [4] it was 109.4 ± 0.7 µM.
The corresponding values for `O=C(/C=C/C=C/c1ccccc1)c1ccccc1OCc1ccccc1Cl` [Compound 5d, (2E,4E)-1-(2-((2-Chlorobenzyl)oxy)phenyl)-5-phenylpenta-2,4-dien-1-one] are 75.9 ± 4.8 µM, 41.4 ± 3.9 µM, 46.1 ± 1.1 µM and 203 ± 5.3 µM.
The corresponding values for `O=C(/C=C/C=C/c1ccccc1)c1ccccc1OCc1ccc(Cl)cc1` [Compound 5c, (2E,4E)-1-(2-((4-Chlorobenzyl)oxy)phenyl)-5-phenylpenta-2,4-dien-1-one] are 30.7 ± 2 µM, 40.17 ± 0.2 µM, 47.1 ± 4.5 µM and 22.3 ± 1.2 µM.
The matching figures for `O=C(/C=C/C=C/c1ccccc1)c1ccccc1O` [Compound 3, (2E,4E)-1-(2-hydroxyphenyl)-5-phenylpenta-2,4-dien-1-one]: 20.8 ± 4.1 µM, 40.1 ± 2 µM, 83.5 ± 7.3 µM and 67.4 ± 9.1 µM.
Regarding `O=C(/C=C/C=C/c1ccccc1)c1ccccc1OCc1cccc(Cl)c1` [Compound 5a, (2E,4E)-1-(2-((3-Chlorobenzyl)oxy)phenyl)-5-phenylpenta-2,4-dien-1-one], the IC50 in data set [1] came to 20.8 ± 1.7 µM; in data set [2], 40.3 ± 2.9 µM; in data set [3] it was 45.2 ± 2.1 µM; in data set [4], 30.1 ± 8.3 µM.
